Published values gathered from unrelated publications.
Each line is one published result; the experiments were not run side by side.
CES2: Cocaine esterase (CES2, Homo sapiens, UniProt O00748)
MPO: Myeloperoxidase (MPO, Homo sapiens, UniProt P05164)
UDP-N-acetylglucosamine--dolichyl-phosphate N-acetylglucosaminephosphotransferase: UDP-N-acetylglucosamine--dolichyl-phosphate N-acetylglucosaminephosphotransferase (Homo sapiens, UniProt Q9H3H5)
CHRM5: Muscarinic acetylcholine receptor M5 (CHRM5, Homo sapiens, UniProt P08912)

| Structure (SMILES) | target | effect on | action | technique | notes | IC50 [µM] |
| --- | --- | --- | --- | --- | --- | --- |
| COc1cc2c(cc1OC)C(=O)/C(=C/c1ccc(C)cc1F)C2 | CES2 | enzyme activity | inhibitor | fluorescence | with preincubation | > 100 |
| NC/C(=C\F)COc1cccc(Cn2c(=S)[nH]c(=O)c3[nH]cnc32)c1 | MPO | enzyme activity | inhibitor | fluorescence | – | 0.017 |
| CCc1cc2c(cc1N1CCC(N3CCOCC3)CC1)C(C)(C)c1[nH]c3cc(C#N)ccc3c1C2=O | CES2 | enzyme activity | inhibitor | fluorescence | with preincubation | > 100 |
| CO[C@H]1[C@H](O[C@H]([C@H]2O[C@@H](n3ccc(=O)[nH]c3=O)[C@H](O)[C@@H]2O)[C@H](NCCCNC(=O)[C@@H](NC(=O)[C@@H](NC(=O)N[C@H](C(=O)O)C(C)C)[C@@H]2CCN=C(N)N2)[C@@H](O)C(C)C)C(=O)O)O[C@H](CN)[C@H]1O | UDP-N-acetylglucosamine--dolichyl-phosphate N-acetylglucosaminephosphotransferase | enzyme activity | inhibitor | – | – | > 50 |
| NCC(=O)O | ltaA (Aeromonas jandaei, UniProt O07051) | enzyme activity | inhibitor | – | – | 990 |
| Cn1cc(C2=C(c3cn(CCCSC(=N)N)c4ccccc34)C(=O)NC2=O)c2ccccc21 | Serine/threonine-protein kinase 10 (STK10, Homo sapiens, UniProt O94804) | enzyme activity | inhibitor | – | – | 0.118 |
| O=C(c1ccc(F)c(F)c1Nc1ccc(I)cc1F)N1CC(O)([C@@H]2CCCCN2)C1 | CES2 | enzyme activity | inhibitor | fluorescence | with preincubation | > 100 |
| CC(C)OCCn1c(=S)[nH]c(=O)c2[nH]ccc21 | MPO | enzyme activity | inhibitor | fluorescence | – | 0.038 |
| CO[C@H]1[C@H](O[C@H]([C@H]2O[C@@H](n3ccc(=O)[nH]c3=O)[C@H](O)[C@@H]2O)[C@H](NCCCNC(=O)[C@@H](NC(=O)[C@@H](NC(=O)N[C@H](C(=O)O)C(C)C)[C@@H]2CCN=C(N)N2)[C@@H](OC(=O)CCCCCCCCCCCCN(O)C(=N)N)C(C)C)C(=O)O)O[C@H](CN)[C@H]1O | UDP-N-acetylglucosamine--dolichyl-phosphate N-acetylglucosaminephosphotransferase | enzyme activity | inhibitor | – | – | 0.18 |
| COc1cc2c(cc1OC)C(=O)/C(=C/c1cc3ccccc3c3ccccc13)C2 | CES2 | enzyme activity | inhibitor | fluorescence | with preincubation | 2.98 |
| O=C(O[C@@H]1[C@@H](O)[C@H](Oc2cc(O)c3c(c2)O[C@H](c2ccccc2)CC3=O)O[C@@H]2COC(=O)c3cc(O)c(O)c(O)c3-c3c(cc(O)c(O)c3O)C(=O)O[C@@H]12)c1cc(O)c(O)c(O)c1 | Protein disulfide-isomerase A6 (PDIA6, Homo sapiens, UniProt Q15084) | enzyme activity | inhibitor | fluorescence | – | 1.5 |
| O=C(CCNC(=O)CNC(=O)CC(c1ccccc1)(c1ccccc1)c1ccccc1)NCC1CCN(Cc2ccc(F)cc2)CC1 | CHRM5 | ligand displacement | – | radioligand | cell membranes | 35.2 |
| CC[N+](CC)(CC)Cc1ccccc1.CC[N+](CC)(CC)Cc1ccccc1.[Br][Co-2]([Br])([Br])[Br] | MPO | enzyme activity | inhibitor | absorbance | – | 8.53 |
| O=C(CCNC(=O)CNC(=O)CC(c1ccccc1)(c1ccccc1)c1ccccc1)NC[C@@H]1CCCN(Cc2cccnc2F)C1 | CHRM5 | ligand displacement | – | radioligand | cell membranes | > 30 |
| Cc1nn(-c2nc3ccccc3[nH]2)c(O)c1C(c1ccccn1)c1c(C)nn(-c2nc3ccccc3[nH]2)c1O | Cyclic GMP-AMP synthase (CGAS, Homo sapiens, UniProt Q8N884) | enzyme activity | inhibitor | – | – | > 40 |
